ChEMBL document CHEMBL1145425, “Antitumor agents 259. Design, syntheses, and structure-activity relationship study of desmosdumotin C analogs” (2007)
Values after ≈ are worked out from the molar mass of the structure shown.

Tested on: A549
Assay: Cytotoxicity against human A549 cells
Format: functional
Conditions: read-out: ED50 (the source's name)
Summary of the method: (§1)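 Sulforhodamine B growth assay. Lines kept in RPMI-1640 with 25 mM HEPES, 0.25% sodium bicarbonate, 10% FBS and kanamycin. Trypsinized cells seeded at 1500–7500 per well, with compound added from DMSO-diluted stock. After 3 days, attached cells fixed with cold 50% TCA, stained with 0.4% SRB, dye solubilized, absorbance read at 562 nm. ED50 is 50% growth reduction, averaged over at least three independent determinations.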

Structure (SMILES)	EC50 [µg/mL]
CCCC1=C(OC)C(CCC)(CCC)C(=O)/C(=C(O)\C=C\c2ccc(Br)cc2)C1=O	1 (≈ 2.1 µM)
CCCC1=C(OC)C(CCC)(CCC)C(=O)/C(=C(O)\C=C\c2ccccc2)C1=O	1.4 (≈ 3.53 µM)
CC1(C)C(=O)C(C(=O)/C=C/c2ccccc2)=C(O)C(C)(C)C1=O	> 5
COC1=C(C)C(=O)/C(=C(O)/C=C/c2ccc(F)cc2)C(=O)C1(C)C	3.3 (≈ 9.99 µM)
COC1=C(C)C(=O)/C(=C(O)/C=C/c2ccc(C)cc2)C(=O)C1(C)C	4.3 (≈ 13.2 µM)
COC1=C(C)C(=O)/C(=C(O)/C=C/c2c(C)cccc2C)C(=O)C1(C)C	8.3 (≈ 24.4 µM)
COC1=C(C)C(=O)/C(=C(O)/C=C/c2cc(C)cc(C)c2)C(=O)C1(C)C	4.3 (≈ 12.6 µM)
C=Cc1ccccc1/C=C/C(O)=C1/C(=O)C(C)=C(OC)C(C)(C)C1=O	2.2 (≈ 6.5 µM)
COC1=C(C)C(=O)/C(=C(O)/C=C/c2ccco2)C(=O)C1(C)C	10 (≈ 33.1 µM)

Tested on: 1A9
Assay: Cytotoxicity against human 1A9 cells
Format: functional
Conditions: read-out: ED50 (the source's name)
Summary of the method: as §1

Structure (SMILES)	EC50 [µg/mL]
CCCC1=C(OC)C(CCC)(CCC)C(=O)/C(=C(O)\C=C\c2ccc(Br)cc2)C1=O	0.9 (≈ 1.89 µM)
CCCC1=C(OC)C(CCC)(CCC)C(=O)/C(=C(O)\C=C\c2ccccc2)C1=O	1.5 (≈ 3.78 µM)
CC1(C)C(=O)C(C(=O)/C=C/c2ccccc2)=C(O)C(C)(C)C1=O	4.6 (≈ 14.7 µM)
COC1=C(C)C(=O)/C(=C(O)/C=C/c2ccco2)C(=O)C1(C)C	7.9 (≈ 26.1 µM)

Tested on: HUVEC
Assay: Antiangiogenesis activity against HUVEC
Format: functional
Conditions: Homo sapiens, read-out: ED50 (the source's name)
Summary of the method: (§2)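 HUVEC seeded at 1.5×10^3 per well in EGM-2; after 24 h (day zero) compound added in EGM-2 at 2× the desired concentration. Day-zero plate stained with crystal violet. Remaining plates kept 72 h at 37 °C, then stained with 0.5% crystal violet in 20% MeOH. Dye eluted with 1:1 EtOH:0.1 M sodium citrate and read at 540 nm. Run per the NCI Angiogenesis Resource Center protocol.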

Structure (SMILES)	EC50 [µg/mL]
CC1(C)C(=O)C(C(=O)/C=C/c2ccccc2)=C(O)C(C)(C)C1=O	< 4
COC1=C(C)C(=O)/C(=C(O)/C=C/c2ccc(F)cc2)C(=O)C1(C)C	< 4
COC1=C(C)C(=O)/C(=C(O)/C=C/c2ccc(C)cc2)C(=O)C1(C)C	< 4
COC1=C(C)C(=O)/C(=C(O)/C=C/c2c(C)cccc2C)C(=O)C1(C)C	< 4
COC1=C(C)C(=O)/C(=C(O)/C=C/c2cc(C)cc(C)c2)C(=O)C1(C)C	< 4
C=Cc1ccccc1/C=C/C(O)=C1/C(=O)C(C)=C(OC)C(C)(C)C1=O	1.1 (≈ 3.25 µM)
COC1=C(C)C(=O)/C(=C(O)/C=C/c2ccco2)C(=O)C1(C)C	< 4

Tested on: HCT-8
Assay: Cytotoxicity against human HCT8 cells
Format: functional
Conditions: read-out: ED50 (the source's name)
Summary of the method: as §1

Structure (SMILES)	EC50 [µg/mL]
CCCC1=C(OC)C(CCC)(CCC)C(=O)/C(=C(O)\C=C\c2ccc(Br)cc2)C1=O	1.3 (≈ 2.73 µM)
CCCC1=C(OC)C(CCC)(CCC)C(=O)/C(=C(O)\C=C\c2ccccc2)C1=O	1.4 (≈ 3.53 µM)
CC1(C)C(=O)C(C(=O)/C=C/c2ccccc2)=C(O)C(C)(C)C1=O	5 (≈ 16 µM)
COC1=C(C)C(=O)/C(=C(O)/C=C/c2ccc(F)cc2)C(=O)C1(C)C	3.6 (≈ 10.9 µM)
COC1=C(C)C(=O)/C(=C(O)/C=C/c2ccc(C)cc2)C(=O)C1(C)C	4.1 (≈ 12.6 µM)
COC1=C(C)C(=O)/C(=C(O)/C=C/c2c(C)cccc2C)C(=O)C1(C)C	7.8 (≈ 22.9 µM)
COC1=C(C)C(=O)/C(=C(O)/C=C/c2cc(C)cc(C)c2)C(=O)C1(C)C	2.9 (≈ 8.52 µM)
C=Cc1ccccc1/C=C/C(O)=C1/C(=O)C(C)=C(OC)C(C)(C)C1=O	2.1 (≈ 6.21 µM)
COC1=C(C)C(=O)/C(=C(O)/C=C/c2ccco2)C(=O)C1(C)C	17.5 (≈ 57.9 µM)

Tested on: PC-3
Assay: Cytotoxicity against human PC3 cells
Format: functional
Conditions: read-out: ED50 (the source's name)
Summary of the method: as §1

Structure (SMILES)	EC50 [µg/mL]
CCCC1=C(OC)C(CCC)(CCC)C(=O)/C(=C(O)\C=C\c2ccc(Br)cc2)C1=O	2.3 (≈ 4.84 µM)
CCCC1=C(OC)C(CCC)(CCC)C(=O)/C(=C(O)\C=C\c2ccccc2)C1=O	3.3 (≈ 8.32 µM)
CC1(C)C(=O)C(C(=O)/C=C/c2ccccc2)=C(O)C(C)(C)C1=O	11.1 (≈ 35.5 µM)
COC1=C(C)C(=O)/C(=C(O)/C=C/c2ccc(F)cc2)C(=O)C1(C)C	7.2 (≈ 21.8 µM)
COC1=C(C)C(=O)/C(=C(O)/C=C/c2ccc(C)cc2)C(=O)C1(C)C	8.2 (≈ 25.1 µM)
COC1=C(C)C(=O)/C(=C(O)/C=C/c2c(C)cccc2C)C(=O)C1(C)C	17.1 (≈ 50.2 µM)
COC1=C(C)C(=O)/C(=C(O)/C=C/c2cc(C)cc(C)c2)C(=O)C1(C)C	8.8 (≈ 25.9 µM)
C=Cc1ccccc1/C=C/C(O)=C1/C(=O)C(C)=C(OC)C(C)(C)C1=O	4.6 (≈ 13.6 µM)
COC1=C(C)C(=O)/C(=C(O)/C=C/c2ccco2)C(=O)C1(C)C	20.6 (≈ 68.1 µM)

Tested on: KB
Assay: Cytotoxicity against human KB cells
Format: functional
Conditions: read-out: ED50 (the source's name)
Summary of the method: as §1

Structure (SMILES)	EC50 [µg/mL]
CCCC1=C(OC)C(CCC)(CCC)C(=O)/C(=C(O)\C=C\c2ccc(Br)cc2)C1=O	0.9 (≈ 1.89 µM)
CCCC1=C(OC)C(CCC)(CCC)C(=O)/C(=C(O)\C=C\c2ccccc2)C1=O	0.6 (≈ 1.51 µM)
CC1(C)C(=O)C(C(=O)/C=C/c2ccccc2)=C(O)C(C)(C)C1=O	7.3 (≈ 23.4 µM)
COC1=C(C)C(=O)/C(=C(O)/C=C/c2ccc(F)cc2)C(=O)C1(C)C	3.7 (≈ 11.2 µM)
COC1=C(C)C(=O)/C(=C(O)/C=C/c2ccc(C)cc2)C(=O)C1(C)C	3.9 (≈ 11.9 µM)
COC1=C(C)C(=O)/C(=C(O)/C=C/c2c(C)cccc2C)C(=O)C1(C)C	7.1 (≈ 20.9 µM)
COC1=C(C)C(=O)/C(=C(O)/C=C/c2cc(C)cc(C)c2)C(=O)C1(C)C	3.1 (≈ 9.11 µM)
C=Cc1ccccc1/C=C/C(O)=C1/C(=O)C(C)=C(OC)C(C)(C)C1=O	1.9 (≈ 5.61 µM)
COC1=C(C)C(=O)/C(=C(O)/C=C/c2ccco2)C(=O)C1(C)C	9.9 (≈ 32.7 µM)

Tested on: A-431
Assay: Cytotoxicity against human A431 cells
Format: functional
Conditions: read-out: ED50 (the source's name)
Summary of the method: as §1

Structure (SMILES)	EC50 [µg/mL]
CCCC1=C(OC)C(CCC)(CCC)C(=O)/C(=C(O)\C=C\c2ccc(Br)cc2)C1=O	1.2 (≈ 2.52 µM)
CCCC1=C(OC)C(CCC)(CCC)C(=O)/C(=C(O)\C=C\c2ccccc2)C1=O	1.9 (≈ 4.79 µM)
CC1(C)C(=O)C(C(=O)/C=C/c2ccccc2)=C(O)C(C)(C)C1=O	10.5 (≈ 33.6 µM)
COC1=C(C)C(=O)/C(=C(O)/C=C/c2ccc(F)cc2)C(=O)C1(C)C	4.1 (≈ 12.4 µM)
COC1=C(C)C(=O)/C(=C(O)/C=C/c2ccc(C)cc2)C(=O)C1(C)C	5.1 (≈ 15.6 µM)
COC1=C(C)C(=O)/C(=C(O)/C=C/c2c(C)cccc2C)C(=O)C1(C)C	10.1 (≈ 29.7 µM)
COC1=C(C)C(=O)/C(=C(O)/C=C/c2cc(C)cc(C)c2)C(=O)C1(C)C	4 (≈ 11.8 µM)
C=Cc1ccccc1/C=C/C(O)=C1/C(=O)C(C)=C(OC)C(C)(C)C1=O	2.6 (≈ 7.68 µM)
COC1=C(C)C(=O)/C(=C(O)/C=C/c2ccco2)C(=O)C1(C)C	14.7 (≈ 48.6 µM)

Tested on: HUVEC
Assay: Cytotoxicity against HUVEC
Format: functional
Conditions: Homo sapiens, read-out: ED50 (the source's name)
Summary of the method: as §2

Structure (SMILES)	EC50 [µg/mL]
CC1(C)C(=O)C(C(=O)/C=C/c2ccccc2)=C(O)C(C)(C)C1=O	2 (≈ 6.4 µM)
COC1=C(C)C(=O)/C(=C(O)/C=C/c2ccc(F)cc2)C(=O)C1(C)C	2 (≈ 6.05 µM)
COC1=C(C)C(=O)/C(=C(O)/C=C/c2ccc(C)cc2)C(=O)C1(C)C	2.4 (≈ 7.35 µM)
COC1=C(C)C(=O)/C(=C(O)/C=C/c2c(C)cccc2C)C(=O)C1(C)C	3 (≈ 8.81 µM)
COC1=C(C)C(=O)/C(=C(O)/C=C/c2cc(C)cc(C)c2)C(=O)C1(C)C	2.5 (≈ 7.34 µM)
C=Cc1ccccc1/C=C/C(O)=C1/C(=O)C(C)=C(OC)C(C)(C)C1=O	1.1 (≈ 3.25 µM)
COC1=C(C)C(=O)/C(=C(O)/C=C/c2ccco2)C(=O)C1(C)C	2.4 (≈ 7.94 µM)

Tested on: KB
Assay: Cytotoxicity against human vincristine-resistant KB cells
Format: functional
Conditions: read-out: ED50 (the source's name)
Summary of the method: as §1

Structure (SMILES)	EC50 [µg/mL]
CCCC1=C(OC)C(CCC)(CCC)C(=O)/C(=C(O)\C=C\c2ccc(Br)cc2)C1=O	0.9 (≈ 1.89 µM)
CCCC1=C(OC)C(CCC)(CCC)C(=O)/C(=C(O)\C=C\c2ccccc2)C1=O	0.8 (≈ 2.02 µM)
CC1(C)C(=O)C(C(=O)/C=C/c2ccccc2)=C(O)C(C)(C)C1=O	3.8 (≈ 12.2 µM)
COC1=C(C)C(=O)/C(=C(O)/C=C/c2ccc(F)cc2)C(=O)C1(C)C	2.7 (≈ 8.17 µM)
COC1=C(C)C(=O)/C(=C(O)/C=C/c2ccc(C)cc2)C(=O)C1(C)C	1.9 (≈ 5.82 µM)
COC1=C(C)C(=O)/C(=C(O)/C=C/c2c(C)cccc2C)C(=O)C1(C)C	2.1 (≈ 6.17 µM)
COC1=C(C)C(=O)/C(=C(O)/C=C/c2cc(C)cc(C)c2)C(=O)C1(C)C	1.6 (≈ 4.7 µM)
C=Cc1ccccc1/C=C/C(O)=C1/C(=O)C(C)=C(OC)C(C)(C)C1=O	1.1 (≈ 3.25 µM)
COC1=C(C)C(=O)/C(=C(O)/C=C/c2ccco2)C(=O)C1(C)C	8.8 (≈ 29.1 µM)
